Reference: ChEMBL document CHEMBL1142961, “Novel selective inhibitors of the zinc plasmodial aminopeptidase PfA-M1 as potential antimalarial agents” (J Med Chem, 2007)

Tests used:
[1] = target: T1, Aminopeptidase N (Sus scrofa) (UniProt P15145); assay: Inhibition of pig kidney microsomal APN at 10 uM
T1 sequence (whole entry): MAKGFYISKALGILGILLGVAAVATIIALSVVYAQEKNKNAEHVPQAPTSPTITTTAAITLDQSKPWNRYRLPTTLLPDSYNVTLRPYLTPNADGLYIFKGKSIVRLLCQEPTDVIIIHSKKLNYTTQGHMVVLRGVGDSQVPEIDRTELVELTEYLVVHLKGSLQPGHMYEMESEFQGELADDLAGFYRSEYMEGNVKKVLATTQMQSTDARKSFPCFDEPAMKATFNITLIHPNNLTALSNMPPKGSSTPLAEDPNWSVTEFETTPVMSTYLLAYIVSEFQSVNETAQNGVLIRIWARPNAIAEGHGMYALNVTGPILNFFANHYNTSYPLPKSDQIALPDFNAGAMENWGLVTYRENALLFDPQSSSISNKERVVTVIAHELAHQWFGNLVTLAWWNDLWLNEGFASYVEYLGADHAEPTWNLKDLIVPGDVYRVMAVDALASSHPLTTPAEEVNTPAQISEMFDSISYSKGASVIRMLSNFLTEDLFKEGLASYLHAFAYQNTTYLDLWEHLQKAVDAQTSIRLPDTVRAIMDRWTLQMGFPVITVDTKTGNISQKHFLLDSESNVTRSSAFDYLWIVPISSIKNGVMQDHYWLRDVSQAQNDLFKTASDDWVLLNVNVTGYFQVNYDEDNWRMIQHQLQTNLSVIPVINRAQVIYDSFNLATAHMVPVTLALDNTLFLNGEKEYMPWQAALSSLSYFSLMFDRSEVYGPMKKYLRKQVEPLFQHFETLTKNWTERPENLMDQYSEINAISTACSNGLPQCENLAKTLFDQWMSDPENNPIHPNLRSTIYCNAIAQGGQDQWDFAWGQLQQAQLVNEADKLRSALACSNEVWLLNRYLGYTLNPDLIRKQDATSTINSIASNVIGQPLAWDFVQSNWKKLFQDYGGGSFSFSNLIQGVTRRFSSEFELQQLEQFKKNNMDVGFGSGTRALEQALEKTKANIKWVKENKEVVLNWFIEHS
In short: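 Porcine kidney microsomal APN (ammonium sulfate suspension) diluted 600-fold in 25 mM Tris-HCl pH 7.4. Preincubated with inhibitor for 10 min at room temperature, then Leu-pNA added (0.3 mM stock). Hydrolysis followed at 405 nm at room temperature. Rates normalized to a no-inhibitor control. Single point at 10 µM; IC50 from concentration-velocity curves. Bestatin used as reference.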

[2] = target: T2, Aminopeptidase N (Plasmodium falciparum FcB1/Columbia) (UniProt O96935); assay: Inhibition of Plasmodium falciparum FcB1 M1 aminopeptidase at 10 uM
T2 sequence (whole entry): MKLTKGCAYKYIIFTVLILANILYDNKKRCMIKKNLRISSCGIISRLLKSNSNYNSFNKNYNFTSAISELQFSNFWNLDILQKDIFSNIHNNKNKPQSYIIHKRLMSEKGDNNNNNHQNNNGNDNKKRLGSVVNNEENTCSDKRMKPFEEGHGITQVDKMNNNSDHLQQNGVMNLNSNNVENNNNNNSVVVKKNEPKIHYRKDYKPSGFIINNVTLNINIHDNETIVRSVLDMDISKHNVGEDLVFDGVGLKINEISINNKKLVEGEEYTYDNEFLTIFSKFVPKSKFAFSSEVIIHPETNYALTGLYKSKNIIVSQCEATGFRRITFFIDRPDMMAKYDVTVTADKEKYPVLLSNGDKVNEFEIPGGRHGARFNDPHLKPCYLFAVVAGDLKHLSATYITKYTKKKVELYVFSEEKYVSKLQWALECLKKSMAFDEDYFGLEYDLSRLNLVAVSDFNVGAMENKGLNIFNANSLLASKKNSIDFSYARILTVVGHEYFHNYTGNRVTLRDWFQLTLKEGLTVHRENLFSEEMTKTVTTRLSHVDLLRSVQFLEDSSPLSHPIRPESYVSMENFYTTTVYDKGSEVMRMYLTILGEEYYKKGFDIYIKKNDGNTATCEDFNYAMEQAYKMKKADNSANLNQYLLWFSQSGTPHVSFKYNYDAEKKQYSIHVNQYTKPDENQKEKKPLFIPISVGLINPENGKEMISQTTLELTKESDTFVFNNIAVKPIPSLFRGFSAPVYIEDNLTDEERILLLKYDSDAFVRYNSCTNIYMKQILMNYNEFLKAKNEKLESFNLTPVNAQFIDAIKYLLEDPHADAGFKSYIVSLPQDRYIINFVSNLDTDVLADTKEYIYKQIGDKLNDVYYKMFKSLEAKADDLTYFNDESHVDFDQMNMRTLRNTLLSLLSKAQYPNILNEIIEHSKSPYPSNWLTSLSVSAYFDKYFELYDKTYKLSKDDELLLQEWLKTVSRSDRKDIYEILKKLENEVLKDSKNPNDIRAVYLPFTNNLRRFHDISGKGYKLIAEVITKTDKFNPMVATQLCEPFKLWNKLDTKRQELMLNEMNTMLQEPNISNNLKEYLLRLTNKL
In short: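 Native enzyme purified from P. falciparum FcB1, diluted 10-fold in 25 mM Tris-HCl pH 7.4. Preincubated with inhibitor for 10 min at room temperature, then Leu-pNA substrate added (0.3 mM stock, Km 0.099 mM). Kinetics followed at 405 nm at room temperature. Initial velocities normalized to a no-inhibitor control. Single-point screen at 10 µM; IC50 from velocity versus inhibitor concentration curves. Bestatin used as reference.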

Structure (SMILES) | inhibition [1] [%] | inhibition [2] [%]
O=C(NO)C(Cc1cccc(Oc2ccccc2)c1)C(=O)N1CCN(Cc2ccccc2)CC1 (centres undefined) | 47 | 84
NC(C(=O)NO)C(=O)N1CCN(Cc2ccccc2)CC1 (centres undefined) | -5 | 18
CN(CCCCc1ccccc1)C(=O)CC(=O)NO | 11 | -4
O=C(CC(=O)NCc1ccc(F)cc1)NO | 16 | 6
O=C(CC(=O)N1CCN(c2ccccc2)CC1)NO | 11 | -9
O=C(NO)C(Cc1cccc(Oc2ccccc2)c1)C(=O)N1CCN(c2ccccc2)CC1 (centres undefined) | 63 | 38
O=C(NO)C(Cc1ccccc1)C(=O)N1CCN(Cc2ccc3c(c2)OCO3)CC1 (centres undefined) | 29 | 53
CC(C)CN(CCCCc1ccccc1)C(=O)C(Cc1ccccc1)C(=O)NO (centres undefined) | 28 | 45
O=C(NO)C(Cc1cccc(Oc2ccccc2)c1)C(=O)N1CCN(C(c2ccccc2)c2ccccc2)CC1 (centres undefined) | 41 | -6
Cc1ccccc1CNC(=O)C(Cc1cccc(Oc2ccccc2)c1)C(=O)NO (centres undefined) | 86 | 99
Cc1ccccc1CNC(=O)CC(=O)NO | 17 | 32
CC(C)CC(C(=O)NO)C(=O)N[C@H]1CCN(Cc2ccccc2)C1 (some centres undefined) | 86 | 58
NC(C(=O)NO)C(=O)NC1Cc2ccccc2C1 (centres undefined) | 36 | 20
O=C(CC(=O)N1CCN(Cc2ccc3c(c2)OCO3)CC1)NO | 11 | 7
NC(C(=O)NO)C(=O)NCCc1ccccn1 (centres undefined) | 22 | -7
O=C(CC(=O)N1CCN(C(c2ccccc2)c2ccccc2)CC1)NO | 14 | 21
CC(C)CC(C(=O)NO)C(=O)NCc1cccc(-c2ccccc2)c1 (centres undefined) | 95 | 69
CC(C)CC(C(=O)NO)C(=O)N1CCC2(CCNc3ccccc3O2)CC1 (centres undefined) | 21 | 16
NC(C(=O)NO)C(=O)NC1CCN(Cc2ccccc2)CC1 (centres undefined) | 25 | -4
O=C(CC(=O)NCCC(c1ccccc1)c1ccccc1)NO | 87 | 50
NC(C(=O)NO)C(=O)NCc1cccnc1 (centres undefined) | 24 | -6
O=C(CC(=O)NC1CCN(Cc2ccccc2)CC1)NO | 14 | -2
NC(C(=O)NO)C(=O)N1CCC(n2c(=O)[nH]c3ccccc32)CC1 (centres undefined) | 34 | 12
CC(C)CC(C(=O)NO)C(=O)N(C)Cc1ccccc1 (centres undefined) | 37 | 23
O=C(NO)C(Cc1cccc(Oc2ccccc2)c1)C(=O)N1CCC2(CC1)C(=O)NCN2c1ccccc1 (centres undefined) | 70 | 65

Second part, the compound after the results:

inhibition [1] [%] | inhibition [2] [%] | Structure (SMILES)
30 | -4 | CC(C)CC(C(=O)NO)C(=O)NCc1cccnc1 (centres undefined)
27 | -2 | O=C(CC(=O)NCCc1ccccc1)NO
57 | 3 | CC(C)CC(C(=O)NO)C(=O)NC1CCN(Cc2ccccc2)CC1 (centres undefined)
31 | 51 | NC(C(=O)NO)C(=O)NCc1cccc(Oc2ccccc2)c1 (centres undefined)
27 | -5 | O=C(CC(=O)N1CCC2(CCNc3ccccc3O2)CC1)NO
72 | 43 | O=C(NO)C(Cc1cccc(Oc2ccccc2)c1)C(=O)NC1Cc2ccccc2C1 (centres undefined)
19 | -2 | CC(C)CC(C(=O)NO)C(=O)N1CCN(C(c2ccccc2)c2ccccc2)CC1 (centres undefined)
40 | 1 | O=C(CC(=O)NCc1ccc(C(F)(F)F)cc1)NO
53 | 76 | CN(CCCCc1ccccc1)C(=O)C(Cc1ccccc1)C(=O)NO (centres undefined)
62 | 35 | NC(C(=O)NO)C(=O)NCc1cccc(-c2ccccc2)c1 (centres undefined)
62 | 8 | NC(C(=O)NO)C(=O)NCCC(c1ccccc1)c1ccccc1 (centres undefined)
78 | 66 | O=C(NO)C(Cc1cccc(Oc2ccccc2)c1)C(=O)NCCNc1cccc2ccccc12 (centres undefined)
21 | 3 | O=C(NO)C(Cc1ccccc1)C(=O)NC1CCN(Cc2ccccc2)CC1 (centres undefined)
54 | 5 | NC(C(=O)NO)C(=O)NCc1ccc(Cl)cc1 (centres undefined)
25 | -8 | NC(C(=O)NO)C(=O)NCCc1ccccc1 (centres undefined)
20 | 2 | CC(C)CC(C(=O)NO)C(=O)N(C)CCCCc1ccccc1 (centres undefined)

inhibition [1] [%] | inhibition [2] [%] | Structure (SMILES)
22 | 35 | O=C(NO)C(Cc1cccc(Oc2ccccc2)c1)C(=O)NCc1ccc(F)cc1 (centres undefined)
83 | 65 | O=C(NO)C(Cc1ccccc1)C(=O)NCCC(c1ccccc1)c1ccccc1 (centres undefined)
37 | 2 | NC(C(=O)NO)C(=O)N[C@H]1CCN(Cc2ccccc2)C1 (some centres undefined)
56 | 75 | O=C(NO)C(Cc1ccccc1)C(=O)N(CCc1ccccc1)Cc1ccccc1 (centres undefined)
23 | 7 | O=C(CC(=O)N1CCC(Cc2ccccc2)CC1)NO
29 | -1 | CN(Cc1ccccc1)C(=O)C(N)C(=O)NO (centres undefined)
66 | 28 | O=C(CC(=O)NCc1cccc(-c2ccccc2)c1)NO
19 | 5 | O=C(CC(=O)N1CCC2(CC1)C(=O)NCN2c1ccccc1)NO
89 | 86 | CN(Cc1ccccc1)C(=O)C(Cc1cccc(Oc2ccccc2)c1)C(=O)NO (centres undefined)
47 | 29 | O=C(NO)C(Cc1ccccc1)C(=O)NCCc1ccccn1 (centres undefined)
83 | 77 | CN(CCCNC(=O)C(Cc1cccc(Oc2ccccc2)c1)C(=O)NO)c1ccccc1 (centres undefined)
86 | 41 | O=C(NO)C(Cc1cccc(Oc2ccccc2)c1)C(=O)N[C@H]1CCN(Cc2ccccc2)C1 (some centres undefined)
26 | 7 | CC(C)CC(C(=O)NO)C(=O)N1CCC2(CC1)C(=O)NCN2c1ccccc1 (centres undefined)
19 | 21 | CC(C)CC(C(=O)NO)C(=O)N1CCN(Cc2ccc3c(c2)OCO3)CC1 (centres undefined)
28 | 43 | O=C(NO)C(Cc1ccccc1)C(=O)N[C@H]1CCN(Cc2ccccc2)C1 (some centres undefined)
32 | 49 | NC(C(=O)NO)C(=O)N1CCc2ccccc2C1 (centres undefined)
